For series [1], the system named is Rattus norvegicus. In words: Hypolipidemic activity was measured as reduction in rat serum triglyceride after oral administration in male Wistar rats at 30 mg / (kg day). It counts as functional. The gist of the method:
(§1)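 Cholesterol-fed rats given the test compound orally by gavage on the last 3 days, with controls receiving vehicle (0.5% tragacanth mucilage). After overnight starvation, rats were killed under CO2 3 h after the last dose and bled by cardiac puncture. Serum cholesterol and triglyceride were measured by autoanalyzer and expressed as percentage reduction from control levels, with Student's t test.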

Series [2] can be described thus: (§2) The therapeutic safety margin (TSM) is the ratio of the minimum lethal dose (mg/kg)to the MED. The format is ADME, organism-based. The conditions noted are these: in vivo. An outline of the steps:
(§3)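 Young male Wistar rats, eight per group, on cholesterol/cholic acid-supplemented or normal diet; graded oral gavage doses daily for 14 days; vehicle controls (0.5% tragacanth mucilage). Mortalities recorded to give the minimum lethal daily dose. After overnight fasting, serum cholesterol assayed by autoanalyzer. MED is the dose giving a significant (t test) 30% cholesterol fall, from the log dose/response curve. TSM = minimum lethal dose/MED.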

The test system of series [3] is Rattus norvegicus. Put plainly: Hypolipidemic activity was measured as reduction in rat serum cholesterol after oral administration in male Wistar rats at 3 mg / (kg day). The format is functional. An outline of the steps: as §1
Series [4] concerns Rattus norvegicus. Put plainly: Hypolipidemic activity was measured as reduction in rat serum triglyceride after oral administration in male Wistar rats at 1 mg / (kg day). It counts as functional. An outline of the steps: as §1
Series [5] concerns Rattus norvegicus. In words: Hypolipidemic activity was measured as reduction in rat serum cholesterol after oral administration in male Wistar rats at 30 mg / (kg day). It counts as functional. The gist of the method:
as §1

Series [6] deals with Rattus norvegicus. Put plainly: Hypolipidemic activity was measured as reduction in rat serum cholesterol after oral administration in male Wistar rats at 100 mg/(kg day). It counts as functional. An outline of the steps:
as §1

For series [7], the system named is Rattus norvegicus. Put plainly: Hypolipidemic activity was measured as reduction in rat serum triglyceride after oral administration in male Wistar rats at 3 mg / (kg day). It counts as functional. The gist of the method: as §1
For series [8], the system named is Rattus norvegicus. Put plainly: Minimum effective dose (MED) is the dose (mg/kg)that cause significant reduction in serum cholesterol of 30% compared to concurrent controls. It counts as functional. Details: unit: mg/kg. The gist of the method:
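MED was calculated from the log dose/response curve as the dose giving a statistically significant 30% fall in serum cholesterol versus concurrent controls. Measured in the 3-day oral cholesterol-fed rat screen, or in a 2-week test: groups of eight young male Wistar rats on cholesterol/cholic acid-supplemented or normal diet, dosed orally by gavage daily for 14 days, vehicle 0.5% tragacanth mucilage.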

Series [9] concerns Rattus norvegicus. Put plainly: Hypolipidemic activity was measured as reduction in rat serum triglyceride after oral administration in male Wistar rats at 100 mg / (kg day). The format is functional. The gist of the method: as §1
Series [10] relates to Rattus norvegicus. Put plainly: Hypolipidemic activity was measured as reduction in rat serum cholesterol after oral administration in male Wistar rats at 1 mg / (kg day). The format is functional. An outline of the steps:
as §1

Series [11] relates to Rattus norvegicus. Put plainly: Hypolipidemic activity was measured as reduction in rat serum cholesterol after oral administration in male Wistar rats at 10 mg / (kg day). The format is functional. The gist of the method: as §1
Series [12] concerns Rattus norvegicus. In words: Hypolipidemic activity was measured as reduction in rat serum triglyceride after oral administration in male Wistar rats at 10 mg / (kg day). It counts as functional. An outline of the steps: as §1
For series [13], the system named is Rattus norvegicus. Put plainly: Hypolipidemic activity was measured as reduction in rat serum cholesterol after oral administration in male Wistar rats at 20 mg / (kg day). It counts as functional. An outline of the steps: as §1
For series [14], the system named is Rattus norvegicus. In words: Hypolipidemic activity was measured as reduction in rat serum triglyceride after oral administration in male Wistar rats at 20 mg / (kg day). It counts as functional. The gist of the method: as §1
Series [15] has as its system Rattus norvegicus. In words: Hypolipidemic activity was measured as reduction in rat serum cholesterol after oral administration in male Wistar rats at 50 mg / (kg day). The format is functional. The gist of the method:
as §1

The test system of series [16] is Rattus norvegicus. In words: Hypolipidemic activity was measured as reduction in rat serum triglyceride after oral administration in male Wistar rats at 50 mg / (kg day). It counts as functional. An outline of the steps:
as §1

The subject of series [17] is Rattus norvegicus. In words: Hypolipidemic activity was measured as reduction in rat serum cholesterol after oral administration in male Wistar rats at 100 mg / (kg day). The format is functional. An outline of the steps:
as §1

Series [18] deals with Rattus norvegicus. Put plainly: Hypolipidemic activity was measured as reduction in rat serum cholesterol after oral administration in male Wistar rats at 200 mg/(kg day). It counts as functional. The gist of the method: as §1
In series [19] the test system is Rattus norvegicus. In words: Hypolipidemic activity was measured as reduction in rat serum triglyceride after oral administration in male Wistar rats at 3 mg / (kg day);. The format is functional. An outline of the steps:
as §1

The test system of series [20] is Rattus norvegicus. In words: Hypolipidemic activity was measured as reduction in rat serum cholesterol after oral administration in male Wistar rats at 3 mg / (kg day);. The format is functional. An outline of the steps: as §1
Series [21] relates to Rattus norvegicus. In words: Hypolipidemic activity was measured as reduction in rat serum triglyceride after oral administration in male Wistar rats at 200 mg / (kg day). It counts as functional. The gist of the method:
as §1

For series [22], the system named is Rattus norvegicus. Put plainly: Hypolipidemic activity was measured as reduction in rat serum cholesterol after oral administration in male Wistar rats at 200 mg / (kg day). It counts as functional. The gist of the method:
as §1

A short description of series [23]: as §2. The format is functional. An outline of the steps: as §3

Where “and” joins values, the source holds several entries; their conditions need not be identical. Equal entries are not always repeated.

Take `Cc1noc(C)c1C(=C1CCN(C)CC1)c1ccc(C(C)C)cc1`: the Reduction in [1] amounted to 93%; in series [3], 58%; in [4], 13%; in series [5], 89%; in [6] it was 82%; in [7], 43%. The Reduction in series [9] turned out to be 90%; in series [10] it was 31%; in series [11] it was 83%; in series [12], 78%. For the same molecule, the therapeutic safety margin (minimum lethal dose / MED) in series [2] amounted to 50. The same molecule gave an MED in series [8] of 1.
As for `COc1ccccc1C(c1ccns1)N1CCN(C)CC1` (stereo not given), the Reduction in [13] is on record as 3%; in [6], 38%; in [14], 22%; in series [9], 13%; in [15], 31%; in [16] it was 32%. Besides, the MED in series [8] is 80.
Consider `Cc1cc(C(c2ccccc2)N2CCN(C)CC2)sn1` (stereo not given), for which the Reduction in series [17] was found to be 21%; in series [18], 36%.
In the case of `Cc1cc(C(=C2CCN(C)CC2)c2ccc(C(C)C)cc2)sn1`, the Reduction amounted to 76% in series [1]; 26% in series [3]; 3% in series [4]; 87% in series [5]; 83% in series [6]; 37% in series [7]. Besides, the Reduction in [9] stood at 96%; in [10] it was 19%; in [11], 62%; in [12] it was 34%. For the same molecule, the therapeutic safety margin (minimum lethal dose / MED) in [2] came to 5. The molecule also registered an MED in series [8] of 6.
Consider `Cc1noc(C)c1C(c1ccc(C(C)C)cc1)N1CCNCC1` (stereo not given), for which the Reduction in series [1] is on record as 94%; in [4] it was 22%; in series [5], 85%; in [6] it was 86%; in series [19], 45%; in series [9], 96%. Besides, the Reduction is 72% in series [20], 19% in series [10], 76% in series [11] and 82% in series [12]. Also, the therapeutic safety margin (minimum lethal dose / MED) in [2] is 50. In [8], the MED is reported as 1.
As to `Cc1noc(C)c1C(c1ccc(C(C)C)cc1)N1CCN(C)CC1` (stereo not given), the Reduction in series [1] is 69%; in series [3] it was 41% and 30%; in series [4], 31%; in series [5], 80%; in series [6], 87%; in series [9], 66%. Also, the Reduction in series [10] amounted to 8%; in series [11], 67%; in series [12], 35%. In [2], the therapeutic safety margin (minimum lethal dose / MED) turned out to be 100. The same molecule returned an MED in [8] of 2.
With `Cc1cnsc1C(c1ccc(C(C)C)cc1)N1CCNCC1` (stereo not given), the Reduction is reported as 76% in series [1]; 44% in series [3]; 15% in series [4]; 87% in series [5]; 86% in series [6]; 2% in series [7]. In addition, the Reduction in [9] was 81%; in series [10] it was 16%; in [11] it was 70%; in series [12], 48%. Also, the therapeutic safety margin (minimum lethal dose / MED) in series [2] worked out at 10. Also, the MED in [8] was determined as 2.
For `CC(C)c1ccc(C(c2ccns2)N2CCNCC2)cc1` (stereo not given), the Reduction in series [1] is 87%; in [3], 57%; in [4] it was 24%; in series [5] it was 74%; in series [6], 84%; in series [7] it was 18%. Also, the Reduction was 90% in [9], 37% in series [10], 62% in series [11] and 65% in series [12]. In addition, in [2], the therapeutic safety margin (minimum lethal dose / MED) worked out at 4. Besides, the MED in [8] came to 1.
Take `Cc1cc(C(c2ccc(Cl)cc2)N2CCN(C)CC2)sn1` (stereo not given): the Reduction in series [21] was 19%; in series [17] it was 15%; in series [18] it was 67%; in series [9], 2%.
`Cc1cc(C(c2ccccc2C)N2CCN(C)CC2)sn1` (stereo not given): the Reduction in series [21] stood at 84%; in series [13] it was 27%; in series [14], 14%; in series [15], 56%; in series [16] it was 26%; in [22] it was 65%. The therapeutic safety margin (minimum lethal dose / MED) in [2] was found to be 10. The molecule further showed an MED in series [8] of 22.
Turning to `Cc1cnsc1C(c1ccc(C(C)C)cc1)N1CCN(CCO)CC1` (stereo not given), the Reduction in series [1] is 69%; in series [3] it was 30%; in series [4] it was 3%; in series [5], 82%; in [6] it was 87%; in [7], 8%. The Reduction in series [9] was determined as 97%; in series [10] it was 10%; in series [11], 69%; in series [12], 48%. Moreover, the therapeutic safety margin (minimum lethal dose / MED) in series [2] was found to be 30. This molecule came in with an MED in [8] of 3.
With `Cc1cc(C(c2ccc(C(C)C)cc2)N2CCN(C)CC2)sn1` (stereo not given), the therapeutic safety margin (minimum lethal dose / MED) in [2] was 15. The Reduction in series [3] is 16%; in series [6], 63%; in [9], 85%; in series [15] it was 45%; in series [16], 72%; in [11], 28%. Moreover, in series [8], the MED worked out at 9.
In the case of `Cc1cc(C(c2ccccc2Cl)N2CCN(C)CC2)sn1` (stereo not given), the therapeutic safety margin (minimum lethal dose / MED) in [2] came to 15. Moreover, the Reduction in [13] was 16%; in series [6], 61%; in series [14], 8%; in series [9] it was 44%; in series [15], 63%; in series [16], 50%. The same molecule came in with an MED in [8] of 30.
`CN1CCN(C(c2ccns2)c2ccccc2Cl)CC1` (stereo not given): in series [2], the therapeutic safety margin (minimum lethal dose / MED) came out at 5. The Reduction in [13] amounted to 43%; in [6] it was 67%; in series [14], 15%; in [9] it was 52%; in [11] it was 31%; in series [12] it was 12%. This molecule also showed an MED in series [8] of 10.
`Cc1noc(C)c1C(=C1CCNCC1)c1ccc(C(C)C)cc1`: the Reduction was 83% in series [1]; 44% in [3]; 41% in [4]; 83% in series [5]; 89% in [6]; 6% in series [7]. In addition, the Reduction was found to be 89% in series [9], 6% in series [10], 65% in series [11] and 46% in series [12].
For the molecule `CN1CCN(C(c2ccccc2)c2ccccc2)CC1` [CYCLIZINE], in series [23], the Ratio stood at 10. In addition, in [8], the MED is recorded as 30.

For the origin of these results see ChEMBL document CHEMBL1122607, “Heterocyclic analogues of chlorcyclizine with potent hypolipidemic activity” (J Med Chem, 1984).
